The source of these data is ChEMBL document CHEMBL1121388, “Analgesic narcotic antagonists. 2. 8-Alkymorphinan-6-ones” (J Med Chem, 1980).

The source made the active and inactive calls. No cut-off for these calls is given here.

Data set [1] has as its system Rattus norvegicus. Description: The Effective dose was measured by using rat tail flick assay after the compound administered intraperitoneally at a dose of 7.7 umol/kg; IA means inactive at the given dose. In kind it is functional, organism-based.
Data set [2] relates to Mus musculus. Kind of data set: The effective dose was measured by using mouse writhing assay after the compound administered subcutaneously. Type of data set: functional. The settings on record: sc. The essentials:
(§1)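 Analgesia in the mouse writhing test induced by acetic acid, with compound given subcutaneously. Salts were dissolved in distilled H₂O; free bases were dissolved by dropwise 1 N HCl and then diluted.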

The subject of data set [3] is Rattus norvegicus. Description: The Effective dose was measured by using rat tail flick assay after the compound administered intraperitoneally at a dose of 50 umol/kg; IA means inactive at the given dose. Type of data set: functional, organism-based.
For data set [4], the system named is Rattus norvegicus. Kind of data set: The effective dose was measured by using rat tail flick assay after the compound administered intraperitoneally. In kind it is functional. The settings on record: ip.
For data set [5], the system named is Mus musculus. Description: The Effective dose was measured by using mouse writhing assay after the compound administered subcutaneously at a dose of 75 umol/kg; IA means inactive at the given dose. Type of data set: functional, organism-based. In a few lines:
as §1

For data set [6], the system named is Mus musculus. Description: The Effective dose was measured by using mouse writhing assay after the compound administered subcutaneously at a dose of 50 umol/kg; IA means inactive at the given dose. Type of data set: functional, organism-based. The essentials: as §1
The subject of data set [7] is Rattus norvegicus. Description: The Effective dose was measured by using rat tail flick assay after the compound administered subcutaneously at a dose of 28 umol/kg; IA means inactive at the given dose. Type of data set: functional, organism-based. The essentials:
(§2)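 Agonist activity in the rat heat-stimulus tail-flick test. Drug was given subcutaneously and rats were tested 20 min after dosing. Salts were dissolved in distilled H₂O; free bases were dissolved with dropwise 1 N HCl and then diluted. ED₅₀ or inactivity/lethality recorded at the dose indicated.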

Data set [8] has as its system Rattus norvegicus. Kind of data set: The Effective dose was measured by using rat tail flick assay after the compound administered intraperitoneally at a dose of 9 umol/kg; IA means inactive at the given dose. Type of data set: functional, organism-based.
For data set [9], the system named is Rattus norvegicus. Description: The Effective dose was measured by using rat tail flick assay after the compound administered intraperitoneally at a dose of 50 uM/Kg; IA means inactive at the given dose. Type of data set: functional, organism-based.
In data set [10] the test system is Rattus norvegicus. Kind of data set: The %change in weight from day 0 to day 4 after administering the compound at dose of 80 (mg/kg)/day in rat. In kind it is functional. In a few lines:
(§3)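 Rat physical dependence liability study: drug infused at the stated mg/kg/day for 6 days, with saline-infused controls for 6 days. Body weight was recorded daily and expressed as % change from day 0 on days 1–4. Groups of 4–6 rats; values are means ±.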

For data set [11], the system named is Rattus norvegicus. Description: The %change in weight from day 0 to day1 after administering the compound at dose of 80 (mg/kg)/day in rat. In kind it is functional. In a few lines: as §3
For data set [12], the system named is Rattus norvegicus. Kind of data set: The %change in weight from day 0 to day 3 after administering the compound at dose of 80 (mg/kg)/day in rat. In kind it is functional. The essentials:
as §3

Data set [13] concerns Rattus norvegicus. Description: The %change in weight from day 0 to day 4 after administering the compound at dose of 40 (mg/kg)/day in rat. Type of data set: functional. In a few lines: as §3
The subject of data set [14] is Rattus norvegicus. Kind of data set: The %change in weight from day 0 to day 2 after administering the compound at dose of 80 (mg/kg)/day in rat. Type of data set: functional. The essentials: as §3
In data set [15] the test system is Rattus norvegicus. Description: The %change in weight from day 0 to day 3 after administering the compound at dose of 40 (mg/kg)/day in rat. Type of data set: functional. In a few lines:
as §3

In data set [16] the test system is Rattus norvegicus. Description: The %change in weight from day 0 to day1 after administering the compound at dose of 40 (mg/kg)/day in rat. In kind it is functional. The essentials:
as §3

The subject of data set [17] is Rattus norvegicus. Description: The %change in weight from day 0 to day 2 after administering the compound at dose of 40 (mg/kg)/day in rat. In kind it is functional. In a few lines: as §3
Data set [18] has as its system Rattus norvegicus. Kind of data set: The Effective dose was measured by using rat tail flick assay after the compound administered subcutaneously; lethal at the given dose. In kind it is organism-based. The note with it: in vivo, sc. In a few lines: as §2
Data set [19] deals with Rattus norvegicus. Kind of data set: The Effective dose was measured by using rat tail flick assay after the compound administered intraperitoneally at a dose of 30 umol/kg; IA means inactive at the given dose. Type of data set: functional, organism-based.

As to `CCC1CCCC23CCN(CC4CCC4)C(Cc4ccc(OC)cc42)[C@H]13` (stereo partly specified), the ED50 result in data set [1] was “inactive”. Also, the ED50 in [2] is more than 25 µmol/kg.

`CC[C@H]1CC(=O)CC23CCN(CC4CCC4)C(Cc4ccc(OC)cc42)[C@H]13` (stereo partly specified) returned an ED50 in data set [2] of 14.2 µmol/kg. The ED50 result in data set [3] was “inactive”.

Regarding `CC[C@@H]1CC(=O)CC23CCN(CC4CCC4)C(Cc4ccc(OC)cc42)[C@@H]13` (stereo partly specified), the ED50 in data set [4] is more than 25 µmol/kg. In addition, the ED50 entry in [5] is “inactive”.

As for `CC[C@H]1CC(=O)CC23CCN(CC4CC4)C(Cc4ccc(O)cc42)[C@H]13` (stereo partly specified), the ED50 result in [6] is “inactive”. This compound displayed an ED50 in data set [4] of 4.7 µmol/kg.

Regarding `CCC[C@@H]1CC(=O)CC23CCN(C)C(Cc4ccc(OC)cc42)[C@@H]13` (stereo partly specified), the ED50 entry in data set [7] was “inactive”. The compound also gave an ED50 in data set [2] of 55 µmol/kg.

As to `CCC1CCCC23CCN(CC4CCC4)C(Cc4ccc(O)cc42)[C@H]13` (stereo partly specified), in [2], the ED50 was more than 25 µmol/kg. Besides, the ED50 entry in data set [8] is “inactive”.

For `CCC[C@H]1CC(=O)CC23CCN(CC4CCC4)C(Cc4ccc(OC)cc42)[C@H]13` (stereo partly specified), in [2], the ED50 was 34 µmol/kg. In addition, the ED50 entry in data set [9] was “inactive”.

Take `C[C@H]1CC(=O)CC23CCN(CC4CCC4)C(Cc4ccc(O)cc42)[C@H]13.O=C(O)C(O)C(O)C(=O)O` (stereo partly specified): the Change in data set [10] is given as 9.5%; in data set [11], 1.7%; in data set [12], 5.3%; in data set [13] it was 9.6%; in data set [14], 3.1%; in data set [15], 6.1%. The Change in data set [16] is on record as 1.2%; in data set [17], 2%.

In the case of `COc1ccc2c(c1)C13CCN(C)C(C2)[C@H]1[C@H](C)CC(=O)C3` (stereo partly specified), the results for the ED50 in data set [2] and in data set [18] were 2.65 µmol/kg and 9 µM/kg, respectively.

For `COc1ccc2c(c1)C13CCN(CC4CCC4)C(C2)[C@H]1CCC(=O)C3` (stereo partly specified), in data set [2], the ED50 was determined as 20.3 µmol/kg. Also, in [19], the ED50 entry was “inactive”.
